Reference: ChEMBL document CHEMBL5058577, “EUbOPEN Chemogenomics Library 2 (Multiplex)” (2022)

Tested on: Fibroblast
Experiment: Multiplex assay against human fibroblast
Assay type: toxicity, cell-based
In short: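 Four dyes were applied at seeding to live cells: Hoechst33342, BioTracker Green Microtubule Cytoskeleton Dye, MitoTracker Red and Annexin V Alexa Fluor 680. Imaging after compound addition used a CQ1 microscope at 37°C and 5% CO2. CellPathfinder machine-learning gating then sorted cells into Hoechst high-intensity objects or normal cells, normal cells into healthy, pyknosed or fragmented nuclei, and pyknosed cells into mitotic or apoptotic, with tubulin, mitochondrial-mass and membrane-permeability phenotypes given as per cents of healthy-nucleus cells.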

[1] = 12 h, 1 µM, compound concentration 1 uM, replicate 1
[2] = 12 h, 1 µM, compound concentration 1 uM, replicate 2
[3] = 12 h, 10 µM, compound concentration 10 uM, replicate 1
[4] = 12 h, 10 µM, compound concentration 10 uM, replicate 2
[5] = 24 h, 1 µM, compound concentration 1 uM, replicate 1
[6] = 24 h, 1 µM, compound concentration 1 uM, replicate 2
[7] = 24 h, 10 µM, compound concentration 10 uM, replicate 1
[8] = 24 h, 10 µM, compound concentration 10 uM, replicate 2
[9] = 48 h, 1 µM, compound concentration 1 uM, replicate 1
[10] = 48 h, 1 µM, compound concentration 1 uM, replicate 2
[11] = 48 h, 10 µM, compound concentration 10 uM, replicate 1
[12] = 48 h, 10 µM, compound concentration 10 uM, replicate 2

CN1CCN(c2cc(-c3ccccc3)nc(N)n2)CC1
Population Apoptotic (%) [1]: 47%
Population Fragmented Nuclei (%) [1]: 15%
Population Healthy Nuclei (%) [1]: 68%
Population Hoechst High Intensity Objects (%) [1]: 2%
Population Membrane Permeable-Phenotype (%) [1]: 1%
Population Mitochondria Different-Phenotype (%) [1]: 10%
Population Mitotic Cells (%) [1]: 52%
Population Normal (%) [1]: 97%
Population Pyknosed Nuclei (%) [1]: 15%
Population Tubulin-Different-Phenotype (%) [1]: 25%
Total Cell Count [1]: 135
Population Apoptotic (%) [2]: 37%
Population Fragmented Nuclei (%) [2]: 28%
Population Healthy Nuclei (%) [2]: 45%
Population Hoechst High Intensity Objects (%) [2]: 5%
Population Membrane Permeable-Phenotype (%) [2]: 11%
Population Mitochondria Different-Phenotype (%) [2]: 11%
Population Mitotic Cells (%) [2]: 62%
Population Normal (%) [2]: 94%
Population Pyknosed Nuclei (%) [2]: 26%
Population Tubulin-Different-Phenotype (%) [2]: 66%
Total Cell Count [2]: 97
Population Apoptotic (%) [3]: 48%
Population Fragmented Nuclei (%) [3]: 16%
Population Healthy Nuclei (%) [3]: 67%
Population Hoechst High Intensity Objects (%) [3]: 2%
Population Membrane Permeable-Phenotype (%) [3]: 0%
Population Mitochondria Different-Phenotype (%) [3]: 6%
Population Mitotic Cells (%) [3]: 51%
Population Normal (%) [3]: 97%
Population Pyknosed Nuclei (%) [3]: 15%
Population Tubulin-Different-Phenotype (%) [3]: 44%
Total Cell Count [3]: 216
Population Apoptotic (%) [4]: 36%
Population Fragmented Nuclei (%) [4]: 40%
Population Healthy Nuclei (%) [4]: 36%
Population Hoechst High Intensity Objects (%) [4]: 7%
Population Membrane Permeable-Phenotype (%) [4]: 10%
Population Mitochondria Different-Phenotype (%) [4]: 12%
Population Mitotic Cells (%) [4]: 64%
Population Normal (%) [4]: 92%
Population Pyknosed Nuclei (%) [4]: 22%
Population Tubulin-Different-Phenotype (%) [4]: 67%
Total Cell Count [4]: 118
Population Apoptotic (%) [5]: 75%
Population Fragmented Nuclei (%) [5]: 17%
Population Healthy Nuclei (%) [5]: 65%
Population Hoechst High Intensity Objects (%) [5]: 2%
Population Membrane Permeable-Phenotype (%) [5]: 1%
Population Mitochondria Different-Phenotype (%) [5]: 3%
Population Mitotic Cells (%) [5]: 25%
Population Normal (%) [5]: 97%
Population Pyknosed Nuclei (%) [5]: 16%
Population Tubulin-Different-Phenotype (%) [5]: 19%
Total Cell Count [5]: 145
Population Apoptotic (%) [6]: 47%
Population Fragmented Nuclei (%) [6]: 36%
Population Healthy Nuclei (%) [6]: 44%
Population Membrane Permeable-Phenotype (%) [6]: 8%
Population Mitochondria Different-Phenotype (%) [6]: 8%
Population Mitotic Cells (%) [6]: 52%
Population Pyknosed Nuclei (%) [6]: 18%
Population Tubulin-Different-Phenotype (%) [6]: 50%
Total Cell Count [6]: 106
Population Apoptotic (%) [7]: 41%
Population Fragmented Nuclei (%) [7]: 12%
Population Healthy Nuclei (%) [7]: 70%
Population Hoechst High Intensity Objects (%) [7]: 2%
Population Membrane Permeable-Phenotype (%) [7]: 1%
Population Mitochondria Different-Phenotype (%) [7]: 6%
Population Mitotic Cells (%) [7]: 58%
Population Normal (%) [7]: 97%
Population Pyknosed Nuclei (%) [7]: 17%
Population Tubulin-Different-Phenotype (%) [7]: 41%
Total Cell Count [7]: 213
Population Apoptotic (%) [8]: 29%
Population Fragmented Nuclei (%) [8]: 33%
Population Healthy Nuclei (%) [8]: 43%
Population Membrane Permeable-Phenotype (%) [8]: 4%
Population Mitotic Cells (%) [8]: 70%
Population Pyknosed Nuclei (%) [8]: 23%
Population Tubulin-Different-Phenotype (%) [8]: 64%
Total Cell Count [8]: 107
Population Apoptotic (%) [9]: 70%
Population Fragmented Nuclei (%) [9]: 22%
Population Healthy Nuclei (%) [9]: 62%
Population Hoechst High Intensity Objects (%) [9]: 2%
Population Membrane Permeable-Phenotype (%) [9]: 0%
Population Mitochondria Different-Phenotype (%) [9]: 2%
Population Mitotic Cells (%) [9]: 30%
Population Normal (%) [9]: 97%
Population Pyknosed Nuclei (%) [9]: 15%
Population Tubulin-Different-Phenotype (%) [9]: 20%
Total Cell Count [9]: 137
Population Apoptotic (%) [10]: 50%
Population Fragmented Nuclei (%) [10]: 36%
Population Healthy Nuclei (%) [10]: 49%
Population Hoechst High Intensity Objects (%) [10]: 3%
Population Membrane Permeable-Phenotype (%) [10]: 2%
Population Mitochondria Different-Phenotype (%) [10]: 6%
Population Mitotic Cells (%) [10]: 50%
Population Normal (%) [10]: 96%
Population Pyknosed Nuclei (%) [10]: 14%
Population Tubulin-Different-Phenotype (%) [10]: 54%
Total Cell Count [10]: 101
Population Apoptotic (%) [11]: 40%
Population Fragmented Nuclei (%) [11]: 26%
Population Healthy Nuclei (%) [11]: 58%
Population Hoechst High Intensity Objects (%) [11]: 3%
Population Membrane Permeable-Phenotype (%) [11]: 0%
Population Mitochondria Different-Phenotype (%) [11]: 0%
Population Mitotic Cells (%) [11]: 59%
Population Normal (%) [11]: 96%
Population Pyknosed Nuclei (%) [11]: 14%
Population Tubulin-Different-Phenotype (%) [11]: 31%
Total Cell Count [11]: 227
Population Apoptotic (%) [12]: 66%
Population Fragmented Nuclei (%) [12]: 50%
Population Healthy Nuclei (%) [12]: 39%
Population Membrane Permeable-Phenotype (%) [12]: 9%
Population Mitochondria Different-Phenotype (%) [12]: 9%
Population Mitotic Cells (%) [12]: 33%
Population Pyknosed Nuclei (%) [12]: 10%
Population Tubulin-Different-Phenotype (%) [12]: 60%
Total Cell Count [12]: 114
